Screening data as filed in PubChem BioAssay.
Redox H2O2 prof = compounds producing H2O2 with reducing agent – biochemical, NIH compound library profiling, artefact control for MLSCN library redox annotation, primary screen; 200,000 compounds, 0.03% hits; activation, % at 10 µM; DTT-dependent redox cycling H2O2, phenol red/HRP absorbance; 100% = 100 µM peroxide control, 0% = buffer;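 active = activation of at least 50% relative to the plate's high and low controls in the primary single-dose screen; inactive = activation below 50%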;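 also: compound incubated with DTT at 0.8 mM final as the reducing agent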
Diaph act CS = diaphorase activation or chemical reduction counter-screen | Diaphorase/resazurin coupled assay, resorufin fluorescence, 16 min; stronger effect = higher value; 1 = vehicle wells, 0 = NADH-free wells | activation factor at 20 µM | 190,000 compounds, 0.005% hits;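 active = diaphorase activity raised at least twofold by the compound at 20 µM; inactive = activation factor below 2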
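Material: Purified diaphorase enzyme from Clostridium kluyveri | Buffer or medium: 50 mM HEPES pH 7.4 with 4.542 mM MgCl2, 0.005% Tween 20 | Times: 16 min enzyme reaction, ambient temperature | Signal: Red resorufin fluorescence at 544/590 nm excitation/emission | Measure: Increased resorufin signal from activators or reducing compounds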
Diaph inh CS = inhibits diaphorase or chemically oxidizes, flagging diaphorase assay artifacts. diaphorase resazurin-to-resorufin fluorescence, NADH, 16 min; bacterial (C. kluyveri) enzyme, not human. inhibition, % at 20 µM. 190,000 compounds, 0.69% hits. AID 1217;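 active = primary screen inhibition at 20 µM above a set limit, cut at about 50% in these data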
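System: Bacterial diaphorase enzyme (C. kluyveri) | Incubation: 16-min room-temperature incubation before reading | Benchmarks: No-NADH positive control and DMSO neutral control | Measured by: Resorufin fluorescence 544/590 nm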
Lmaj promast = reduces viability of Leishmania major promastigotes; AID 1063; 200,000 compounds, 9% hits; inhibition, % at 10 µM; resazurin fluorescence viability;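 also: promastigotes grown with compound for 44 hours at 28 °C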
PfG6PD inh = PfG6PD (Plasmodium falciparum) enzyme inhibition; PfGluPho enzyme, NADPH resazurin-diaphorase fluorescence; inhibition, % at 20 µM; 350,000 compounds, 0.78% hits; AID 504690;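 active = inhibition reaching at least a set limit at 20 µM in the primary screen, cut at about 59% in these data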
G6PDH CS = inhibits Leuconostoc G6PDH, flagging false hits in G6PDH-based assays; inhibition, % at 5 µM; AID 1020; Purified L. mesenteroides G6PDH, diaphorase/resazurin coupled fluorescence, 45 min; 200,000 compounds, 0.12% hits
A number is an active result; n = inactive; x = no result given. The sample as a whole holds a higher share of hits than the screen did. Rule as the data show it, unless noted: active = inhibition above about 50%; inactive = the rest.

SMILES | Redox H2O2 prof | Diaph act CS | Diaph inh CS | Lmaj promast | PfG6PD inh | G6PDH CS
COc1ccc([C@H]2C[C@@H](n3cc(-c4ccc(F)cc4)nn3)[C@H](O)CN2CC2CCCCC2)cc1 | x | x | x | x | n | x
COc1ccc2nc(Nc3sc4c(c3C(N)=O)CCCC4)sc2c1 | n | n | n | n | 67 | n
Cc1ccc(NC(=O)CN(C)CC(=O)Nc2ccc(N3CCOCC3)cc2)c([N+](=O)[O-])c1 | n | n | n | n | n | n
CC(=O)N1CCN(S(=O)(=O)c2cccc(C(=O)NC3CCCC(C)C3C)c2)CC1 (centres undefined) | x | x | x | x | n | x
O=C(N/N=C\c1cc(Cl)ccc1O)c1ccc(S(=O)(=O)N2CCCCC2)cc1 | n | n | n | 98 | n | n
CCOc1ccc(NC(=O)CN(C)C(=O)c2ccccc2OCc2c(C)noc2C)cc1OCC | x | x | x | x | n | x
COC(=O)c1ccc(CSc2nc3c(c(=O)n2-c2ccc(Br)cc2)SCC3)o1 | n | n | n | 98.1 | n | n
O=C(Nc1nc2ccccc2n1CCN1CCOCC1)c1ccc(COc2ccccc2Br)o1 | n | n | n | 55 | n | n
NC(=O)C1CCN(Cc2nc(-c3ccccc3)no2)CC1 | n | n | n | n | n | n
O=C(/C=C/c1ccccc1Cl)c1ccccc(=O)c1O | n | n | n | 100.3 | n | n
Clc1ccccc1OCCN1CCC(Cc2ccccc2)CC1 | n | n | n | 90 | n | n
CN1CCCN(Cc2nc(-c3cccc(C(F)(F)F)c3)no2)CC1 | n | n | n | 99.2 | n | n
COc1ccc(N2CCN(CC(=O)Nc3c(C)cccc3C)CC2)cc1 | x | x | x | x | n | x
CC1C(=NO)C(C)C(c2ccc(N(C)C)cc2)NC1c1ccc(N(C)C)cc1 (centres undefined) | n | n | n | n | n | n
Cc1ccc(OP(=O)(Nc2c(C)n(C)n(-c3ccccc3)c2=O)Oc2ccc(C)cc2)cc1 | n | n | n | 69 | n | n
Oc1ccc2ccc3[nH]cnc3c2c1 | x | x | x | x | n | x
CC(C)OCC(O)CN1CCN(CCN2C(=O)c3cccc4cccc(c34)C2=O)CC1 (centres undefined) | x | x | x | x | n | x
Cc1ccc(C(=O)N/C(=C/c2ccc(-c3cccc([N+](=O)[O-])c3)o2)C(=O)NC(C)(C)C)cc1 | n | n | n | 82.4 | n | n
O=C(O)COn1c(-c2ccccc2)nc2ccc([N+](=O)[O-])cc21 | n | n | 50 | n | n | n
COc1ccccc1N1CCN(C(c2cc3ccc(C)cc3[nH]c2=O)c2nnnn2C2CCCC2)CC1 (centres undefined) | n | n | n | 61.9 | n | n
CCOC(=O)Cc1csc(NC(=O)Cc2ccc(Cl)cc2)n1 | x | x | x | x | n | x
Cc1nn(-c2ccccc2)c(Cl)c1/C=N/NC(=O)c1cccnc1 | n | n | n | n | n | n
COC(=O)c1ccc(COc2ccc(/C=N/O)cc2)o1 | n | n | n | n | n | n
COc1ccc(C(CC(=O)c2ccccc2)CC(=O)c2ccccc2)cc1OC | n | n | n | 51 | n | n
Cc1ccccc1Nc1nc(-c2ccccc2)c(C(=O)Nc2cccnc2)s1 | n | n | n | n | n | n
SMILES | Redox H2O2 prof | Diaph act CS | Diaph inh CS | Lmaj promast | PfG6PD inh | G6PDH CS
O=C(O)c1cccc(N/N=C/c2cccnc2)c1 | n | n | n | n | n | n
CN(C)CCCNC(=O)COc1ccc(Br)cc1Cl | n | n | n | 91.4 | n | n
Oc1ccc(CNCC2COc3ccccc3O2)cc1 (centres undefined) | n | n | n | 88 | n | n
COc1ccc(CC2(CO)CCN(Cc3ccc4nsnc4c3)CC2)cc1 | n | n | n | 88 | n | n
C=CCn1c(SCC(=O)N2CC(=O)Nc3ccccc32)nc2scc(-c3cccs3)c2c1=O | n | n | n | 65 | n | n
O=C(NCCN1CCOCC1)c1csc2c1CCCCC2 | n | n | n | n | n | n
C[C@@H]1CNC(=O)c2c(C(=O)Nc3ccc(CNC(=O)OC(C)(C)C)cc3)ncn21 | x | x | x | x | n | x
Cc1cccc(Cn2c(C(=O)OC(C)C)cc3c2ccn3C)c1 | n | n | n | n | n | n
CCCSc1nnc(C(C)C)n1N | n | n | n | n | n | n
C=CCc1ccc(OCCCCNC2CCCC2)c(OC)c1 | n | n | n | 89 | n | n
O=C(O)CCC(=O)OCC1CCCO1 (centres undefined) | n | n | n | n | n | n
CSc1nc(=S)n(-c2cc(C)ccc2C)c(C)c1C(C)=O | x | x | x | x | n | x
CC(=O)c1sc(NC(=O)c2oc3ccc(F)cc3c2C)nc1C | x | x | x | x | n | x
CCN(CC)c1nc2c3c(nc4c(c3c1C#N)CC(=O)N4c1ccc(Cl)cc1)NC(C)=N2 | n | n | 58 | 56 | n | n
O=C(NCCN1C(=O)S/C(=C\c2ccc(F)cc2)C1=O)C1CCN(S(=O)(=O)c2cccs2)CC1 | n | n | n | n | n | n
COc1ccc(C(C[N+](=O)[O-])c2c(C)cc3ccccn23)cc1 (centres undefined) | n | n | n | 99 | n | n
Cn1cc(Br)c(C(=O)NNC(=O)c2ccc(Cl)cc2)n1 | n | n | n | 52.1 | n | n
CCN(CC)S(=O)(=O)c1ccc(C)c(NC(=S)N2CCN(C/C=C/c3ccccc3)CC2)c1 | n | n | n | 60 | n | n
CC(=O)OCC(=O)[C@H]1CC[C@H]2[C@@H]3CCC4=CC(=O)CC[C@]4(C)[C@H]3CC[C@]12C | n | n | n | 100.3 | n | n
CCOc1ccc(N(CC(=O)NC2CCCC2)S(=O)(=O)c2c(C)[nH]c(=O)[nH]c2=O)cc1 | n | n | n | n | n | n
C(=C\c1ccccc1)/CN1CCN(Cc2nc(Cc3ccccc3)no2)CC1 | n | n | n | 80 | n | n
CS(=O)(=O)c1ccc(Cl)c(NC(=O)CCN2C(=O)NC3(CCCC3)C2=O)c1 | x | x | x | x | n | x
O=C(Nc1ccc(F)cc1)C(c1ccccc1)N1CCN(S(=O)(=O)c2ccc3ccccc3c2)CC1 (centres undefined) | n | n | n | n | n | n
CC(=O)CC1(O)C(=O)Nc2ccccc21 (centres undefined) | x | x | x | x | n | x
O=C(NCCN1C(=O)S/C(=C/c2cccnc2)C1=O)c1ccc(S(=O)(=O)N2CCCC2)cc1 | x | x | x | x | n | x
COc1ccc(/C=C2\SC(=O)N(CCNC(=O)Cn3cnnn3)C2=O)cc1 | n | n | n | 56 | n | n
Cc1ccc(NC(=O)CSc2nnc(-c3cccs3)o2)cc1S(=O)(=O)N1CCCCC1 | n | n | n | n | n | n
COc1cc(/C=N/NC(=O)COc2ccc(-n3cnnn3)cc2)ccc1OCC(N)=O | x | x | x | x | n | x
Cc1ccc(-n2c(C)cc(C3=NNC(=NC4CC4)SC3)c2C)cc1C | n | n | n | 87 | n | n
O=C(COC(=O)c1cc(S(=O)(=O)N2CCOCC2)ccc1O)NCCc1ccccc1 | n | n | n | n | n | n
